In the array DNA melting data of Ke et al. (doi:10.1101/2024.01.08.574731):

Assays:
[1] = folding enthalpy; higher = less favourable; fluorescence melt of hairpins on a sequencing array, two-state fit; conditions: sodium 0.088 M
Outline: (§1)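 Folding enthalpy and melting temperature come from bootstrapped two-state fits to Cy3 fluorescence of library hairpins carrying annealed Cy3 and quencher oligos on a sequenced MiSeq flow cell. Imaging was done in 50 mM Na-HEPES pH 8.0, 25 mM NaCl, stepping by 2.5 °C up to 60 °C, and signals were normalised to pre-quench Cy3 and to control constructs. Results of four replicates were combined by inverse variance, and fitted temperatures were raised by 9.35 °C to match UV melts.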

[2] = melting temperature; fluorescence melt of hairpins on a sequencing array, two-state fit, raised by 9.35 °C to match UV melts; conditions: sodium 0.088 M
Outline: as §1

Row | Sequence | folding enthalpy [1] | Tm [2]
1 | GATCTCCTAAGAGATC ((((((....)))))) | -178 kJ/mol | 53.6 °C
2 | GCATCCGAAAGGAGGTGC ((((((....)))..))) | -104 kJ/mol | 48.1 °C
3 | GCATACCCGAAAGGGTGC (((..(((....)))))) | -50.5 kJ/mol | 49.7 °C
4 | GACCAAGGAAACTTGGCC (.(((((....))))).) | -69.4 kJ/mol | 41.7 °C
5 | GCACCCGAAAGGGGATGC ((((((....)))..))) | -82 kJ/mol | 50.8 °C
6 | GCTATGGCGAAAGCCAGC (((..(((....)))))) | -46.7 kJ/mol | 42.6 °C
7 | GTAATCCGAAAGGAATAC (((.(((....))).))) | -110 kJ/mol | 40.6 °C
8 | GTAAGTGGAAACACTTAC (((((((....))))))) | -189 kJ/mol | 55.4 °C
9 | GTGCAATCGAAAGATCAC (((..(((....)))))) | -58.6 kJ/mol | 30 °C
10 | GATCGCATAGGCGATC ((((((....)))))) | -134 kJ/mol | 68.2 °C
11 | GTCCTAACGAAAGTTGAC (((..(((....)))))) | -45.6 kJ/mol | 26.6 °C
12 | GGTCATCGAAAGATACC (((.(((....)))))) | -101 kJ/mol | 38.4 °C
13 | GATCACAGCGGTGATC ((((((....)))))) | -122 kJ/mol | 56.3 °C
14 | GGACGCCGAAAGGCCTCC (((.(((....))).))) | -80.1 kJ/mol | 44.5 °C
15 | GCGCGGCGAAAGCTGAGC ((.(.((....)).).)) | -130 kJ/mol | 63.2 °C
16 | GCGGTAAACCGC ((((....)))) | -110 kJ/mol | 56 °C
17 | GCGGAGGCCGC ((((...)))) | -75.1 kJ/mol | 58.9 °C
18 | GGCAATGAAAATTGCC ((((((....)))))) | -157 kJ/mol | 61.4 °C
19 | GATCAAGAGCTTGATC ((((((....)))))) | -160 kJ/mol | 42.2 °C
20 | GAGGATGCGAAAGCACTC (((..(((....)))))) | -59.2 kJ/mol | 34.9 °C
21 | GCATGGCGAAAGCAGTGC (((..((....))..))) | -82.3 kJ/mol | 56.5 °C
22 | GTAACCGGAAACGGTCAC ((.((((....)))).)) | -71.9 kJ/mol | 39.7 °C
23 | GCGTGGTTACGC ((((....)))) | -90.8 kJ/mol | 54.9 °C

Row | Sequence | folding enthalpy [1] | Tm [2]
24 | GGTTACGAAAGTAACC ((((((....)))))) | -145 kJ/mol | 67.5 °C
25 | GATCGAAATGTCGATC ((((((....)))))) | -154 kJ/mol | 48.7 °C
26 | GTCGACGAAAGTCGGAC ((((((....))).))) | -59.7 kJ/mol | 58.1 °C
27 | GGCACTGGAAACAGTGTC (.(((((....))))).) | -158 kJ/mol | 54.1 °C
28 | GGACGTCCGAAAGGATCC (((..(((....)))))) | -62.3 kJ/mol | 25.8 °C
29 | GATCAACTATTGATC ((((((...)))))) | -127 kJ/mol | 41 °C
30 | GCATAGGGAAACCTACGC ((.((((....)))).)) | -117 kJ/mol | 35.9 °C
31 | GACCCCGGAAACGAGGTC ((((.((....)).)))) | -155 kJ/mol | 48 °C
32 | GGTACGGGAAACCGTGCC ((.((((....)))).)) | -171 kJ/mol | 59.7 °C
33 | GCTTCGCGAAAGCACAGC (((..((....))..))) | -64.1 kJ/mol | 38.2 °C
34 | GATGCCCGAAAGGGAATC (((.(((....))).))) | -158 kJ/mol | 53.9 °C
35 | GACTTGGCGAAAGCCGTC (((..(((....)))))) | -31 kJ/mol | 48.4 °C
36 | GCCGCAGGAAACTACGGC ((((.((....)).)))) | -136 kJ/mol | 50.8 °C
37 | GGACCCGAAAGGGGGTCC ((((((....)))..))) | -113 kJ/mol | 63.8 °C
38 | GATCTGATTCAGATC ((((((...)))))) | -150 kJ/mol | 48.7 °C
39 | GGAGACGAAAGTCCTCC ((((((....))).))) | -104 kJ/mol | 48.7 °C
40 | GTGCTGGGAAACCAGCGC (.(((((....))))).) | -124 kJ/mol | 61.6 °C
41 | GTTTGCGGAAACGCGAAC (((.(((....))).))) | -150 kJ/mol | 56.9 °C
42 | GGGTTTCGAAAGAATCCC (((.(((....))).))) | -153 kJ/mol | 50.1 °C
43 | GGGTGCGGAAACGCGTCC ((..(((....)))..)) | -82.5 kJ/mol | 50.9 °C
44 | GCCTCAGAAATGAGGC ((((((....)))))) | -129 kJ/mol | 62.5 °C
45 | GTGTTGCGAAAGCACCAC (((.(((....))).))) | -128 kJ/mol | 51.2 °C
46 | GGTCCCGAAAGGGATACC ((((((....)))..))) | -53.9 kJ/mol | 41.4 °C

Row | Sequence | folding enthalpy [1] | Tm [2]
47 | GGGTGCGGAAACGCACTC (.(((((....))))).) | -50.3 kJ/mol | 59.4 °C
48 | GGGATTACGAAAGTACCC (((..(((....)))))) | -71.4 kJ/mol | 34.1 °C
49 | GCGAAGGGAAACCTCCGC (((.(((....))).))) | -109 kJ/mol | 46.6 °C
50 | GCTCACGAAAGTGCAAGC ((((((....)))..))) | -73 kJ/mol | 39.4 °C
51 | GAGACTGCGAAAGCACTC (((..(((....)))))) | -41.3 kJ/mol | 26.7 °C
52 | GGTCAGCGAAAGCTTACC (((.(((....))).))) | -133 kJ/mol | 48.9 °C
53 | GGTGCCGGAAACGACACC ((((.((....)).)))) | -188 kJ/mol | 54.6 °C
54 | GCGGACGAAAGTCTCGC ((((((....))).))) | -79.2 kJ/mol | 55.2 °C
55 | GGAGTAGCGAAAGCTTCC (((..(((....)))))) | -67.5 kJ/mol | 38.2 °C
56 | GCATCTGAAAAGATGC ((((((....)))))) | -136 kJ/mol | 64.7 °C
57 | GATCAAAGAGTTGATC ((((((....)))))) | -89.2 kJ/mol | 37.2 °C
58 | GCAATGCGAAAGCTCTGC (((..((....))..))) | -67.3 kJ/mol | 37.2 °C
59 | GGTTGCGAAAGCATACC ((((((....))).))) | -120 kJ/mol | 51.8 °C
60 | GGACGCGGAAACACGTCC (((((.(....).))))) | -163 kJ/mol | 54.8 °C
61 | GATCATGAACATGATC ((((((....)))))) | -172 kJ/mol | 54 °C
62 | GAAACTGGAAACAGTTTC (((((((....))))))) | -215 kJ/mol | 56.9 °C
63 | GCGTCGGGAAACCAACGC ((((.((....)).)))) | -173 kJ/mol | 51.5 °C
64 | GATCTTCGGAAGATC ((((((...)))))) | -139 kJ/mol | 41.9 °C
65 | GTCATAGGAAACCATGAC (((((.(....).))))) | -115 kJ/mol | 38.5 °C
66 | GCTCAGCGAAAGCACAGC (((..((....))..))) | -62.2 kJ/mol | 39.7 °C
67 | GATCTAACTTAGATC ((((((...)))))) | -123 kJ/mol | 37.3 °C
68 | GGTGATGCGAAAGCAACC (((..(((....)))))) | -57.2 kJ/mol | 36.9 °C
69 | GACAACCCGAAAGGGGTC (((..(((....)))))) | -54.1 kJ/mol | 39.1 °C
